The source of these data is ChEMBL document CHEMBL1128217, “Synthesis, structure-affinity relationships, and biological activities of ligands binding to retinoic acid receptor subtypes” (J Med Chem, 1995).

For experiment [1], the system named is F9. Put plainly: In vitro promotion of plasminogen activator secretion from F9 (murine teratocarcinoma) cells. The class given is functional, cell-based. Particulars: Mus musculus; call rule not given here. Put shortly:
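F9 murine teratocarcinoma cells grown in DMEM with 15% fetal bovine serum, exposed 3 days to a range of retinoid concentrations. Differentiation quantified by plasminogen activator secretion; AC50 (concentration giving half-maximal secretion) obtained by nonlinear regression.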

Experiment [2] deals with T1, Retinoic acid receptor gamma (Homo sapiens, UniProt P13631).
T1 sequence (P13631 whole entry): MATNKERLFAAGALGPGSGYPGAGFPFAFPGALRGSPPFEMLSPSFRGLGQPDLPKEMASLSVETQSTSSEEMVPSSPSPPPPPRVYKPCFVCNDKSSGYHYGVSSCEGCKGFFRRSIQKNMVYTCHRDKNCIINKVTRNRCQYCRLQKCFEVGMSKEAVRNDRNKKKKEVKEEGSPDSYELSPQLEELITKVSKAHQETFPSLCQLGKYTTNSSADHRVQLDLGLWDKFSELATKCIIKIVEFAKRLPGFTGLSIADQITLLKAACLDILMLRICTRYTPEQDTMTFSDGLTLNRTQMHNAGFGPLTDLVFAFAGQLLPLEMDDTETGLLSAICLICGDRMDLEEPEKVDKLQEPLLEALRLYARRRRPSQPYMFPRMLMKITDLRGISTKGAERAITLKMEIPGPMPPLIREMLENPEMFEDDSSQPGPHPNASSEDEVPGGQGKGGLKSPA
The experiment in a line: Binding affinity to retinoic acid receptor (RAR) gamma using [3H]CD 367 as radioligand.

Experiment [3] addresses T2, Retinoic acid receptor beta (Homo sapiens, UniProt P10826).
T2 sequence (P10826 whole entry): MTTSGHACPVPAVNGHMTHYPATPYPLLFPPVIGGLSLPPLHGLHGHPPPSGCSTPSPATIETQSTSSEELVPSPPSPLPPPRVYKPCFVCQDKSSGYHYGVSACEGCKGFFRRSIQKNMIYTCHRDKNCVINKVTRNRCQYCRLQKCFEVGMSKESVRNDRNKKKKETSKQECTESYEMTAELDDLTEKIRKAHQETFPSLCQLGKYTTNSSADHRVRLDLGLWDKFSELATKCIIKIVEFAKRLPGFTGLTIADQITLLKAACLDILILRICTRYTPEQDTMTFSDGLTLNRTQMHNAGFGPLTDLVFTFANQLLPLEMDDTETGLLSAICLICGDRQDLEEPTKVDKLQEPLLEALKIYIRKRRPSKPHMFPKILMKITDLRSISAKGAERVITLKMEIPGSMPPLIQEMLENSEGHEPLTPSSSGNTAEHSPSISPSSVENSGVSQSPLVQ
The experiment in a line: Binding affinity to retinoic acid receptor beta using [3H]CD 367 as radioligand.

The target in experiment [4] is T3, Retinoic acid receptor alpha (Homo sapiens, UniProt P10276).
T3 sequence (P10276 whole entry): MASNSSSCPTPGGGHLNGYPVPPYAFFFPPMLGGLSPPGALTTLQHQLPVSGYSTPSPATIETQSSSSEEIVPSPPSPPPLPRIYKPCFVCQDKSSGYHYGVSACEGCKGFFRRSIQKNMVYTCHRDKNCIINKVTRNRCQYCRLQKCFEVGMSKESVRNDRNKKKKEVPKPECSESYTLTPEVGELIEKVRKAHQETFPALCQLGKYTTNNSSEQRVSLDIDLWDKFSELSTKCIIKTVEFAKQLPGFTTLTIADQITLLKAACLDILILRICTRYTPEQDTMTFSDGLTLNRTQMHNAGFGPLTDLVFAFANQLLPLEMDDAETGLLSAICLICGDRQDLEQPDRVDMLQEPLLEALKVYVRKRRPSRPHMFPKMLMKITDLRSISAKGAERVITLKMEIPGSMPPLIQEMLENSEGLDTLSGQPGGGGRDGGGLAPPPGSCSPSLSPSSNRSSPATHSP
The experiment in a line: Binding affinity to retinoic acid receptor alpha using [3H]CD 367 as radioligand.

Experiment [5] concerns F9. Put plainly: Compound was evaluated for its inhibitory activity against F9 murine teratocarcinoma cell differentiation; NA=not active. The class given is functional, cell-based, Mus musculus.
For experiment [6], the system named is F9. Put plainly: Compound was evaluated for its inhibitory activity against F9 murine teratocarcinoma cell differentiation;NA=not active. The class given is functional, cell-based, Mus musculus.
In experiment [7] the test system is F9. The experiment in a line: Compound was evaluated for its inhibitory activity against F9 murine teratocarcinoma cell differentiation. The class given is functional, cell-based. Particulars: Mus musculus.

Consider `O=C(O)c1ccc2cc(-c3ccc(C(=O)O)c(C45CC6CC(CC(C6)C4)C5)c3)ccc2c1`, for which, in the experiment on F9 [1], the AC50 (commonly the concentration giving half of the maximal activity seen) stood at 2000 nM. Further, the Ki in experiment [2], in experiment [3] and in experiment [4] was above 10000 nM in each case.

Take `O=C(O)c1ccc(/C=C/c2ccc(O)c(C34CC5CC(CC(C5)C3)C4)c2)cc1`: the AC50 in the experiment on F9 [1] was 1 nM. In addition, the Ki – broadly, a dissociation constant, usually derived from enzyme kinetics or from competition with a known ligand – in experiment [2] turned out to be 20 nM; in experiment [3], 70 nM; in experiment [4], 610 nM.

In the experiment with F9 [1], `COc1ccc(/C(C)=C/c2ccc(C(=O)O)cc2)cc1C1(C)CCCCC1` yielded an AC50 of 30 nM. Besides, the Ki turned out to be 29 nM in experiment [2], 17 nM in experiment [3] and 420 nM in experiment [4].

For the molecule `CCCCCCOc1ccc(-c2ccc3cc(C(=O)O)ccc3c2)cc1C12CC3CC(CC(C3)C1)C2`, in the experiment with F9 [5], the AC50 entry was “Not Active”. For the same molecule, the Ki in experiment [2], in experiment [3] and in experiment [4] was above 10000 nM each time.

`COc1ccc(-c2ccc3cc(C(=O)O)ccc3c2)cc1C12CC3CC(CC(C3)C1)C2` had an AC50 in the experiment with F9 [1] of 37 nM. For the same molecule, the Ki was 34 nM in experiment [3] and 1100 nM in experiment [4].

As for `C/C(=C\c1ccc(C(=O)O)cc1)c1ccc(O)c(C2(C)CCCCC2)c1`, the AC50 with F9 [1] was determined as 300 nM. For the same molecule, the Ki in experiment [2] was 27 nM; in experiment [3] it was 90 nM; in experiment [4], 1060 nM.

On to `CC(C)(C)c1cc(-c2ccc3cc(C(=O)O)ccc3c2)ccc1O`, for which, in the experiment with F9 [6], the AC50 result is “Not Active”. Further, the IC50 (commonly the point on the concentration scale where inhibition reaches its midpoint) in the experiment on F9 [6] is “Not Active”. For the same molecule, the Ki in experiment [2] is 200 nM; in experiment [3], 3550 nM; in experiment [4] it was above 10000 nM.

For `C/C(=C\c1ccc(C(=O)O)cc1)c1ccc(O)c(C(C)(C)C)c1`, the AC50 result in the experiment with F9 [6] is reported as “Not Active”. In the experiment on F9 [7], this molecule yielded an IC50 of 700 nM. Moreover, the Ki in experiment [2] stood at 85 nM; in experiment [3], 105 nM; in experiment [4], 834 nM.

`O=C(O)c1ccc2cc(-c3ccc(O)c(C45CC6CC(CC(C6)C4)C5)c3)ccc2c1` [O-DEMETHYLATED ADAPALENE] gave an AC50 in the experiment on F9 [1] of 33 nM. The Ki was determined as 2480 nM in experiment [3] and 6500 nM in experiment [4].

The molecule `COc1ccc(/C(C)=C/c2ccc(C(=O)O)cc2)cc1C(C)(C)C` displayed an AC50 in the experiment with F9 [1] of 30 nM. The Ki in experiment [2] turned out to be 13 nM; in experiment [3], 12 nM; in experiment [4], 130 nM.

In turn, `CC1(C)CCC(C)(C)c2cc(-c3ccc4cc(C(=O)O)ccc4c3)ccc21` showed an AC50 in the experiment with F9 [1] of 15 nM. Moreover, the Ki in experiment [2] is 40 nM; in experiment [3], 13 nM; in experiment [4], 580 nM.

In the experiment with F9 [1], `O=C(O)c1ccc2cc(-c3ccc(CC(O)CO)c(C45CC6CC(CC(C6)C4)C5)c3)ccc2c1` (centres undefined) showed an AC50 of 100 nM. The Ki in experiment [2] was 34 nM; in experiment [3] it was 158 nM; in experiment [4] it was above 10000 nM.

Regarding `O=C(O)c1ccc2cc(-c3ccc(OCC(O)CO)c(C45CC6CC(CC(C6)C4)C5)c3)ccc2c1` (centres undefined), in the experiment on F9 [1], half-maximal activity (AC50) was put at 83 nM. In addition, the Ki in experiment [2] turned out to be 151 nM; in experiment [3] it was 89 nM; in experiment [4], 5000 nM.

The molecule `COc1ccc(-c2ccc3cc(C(=O)O)ccc3c2)cc1C(C)(C)C` displayed an AC50 in the experiment on F9 [1] of 200 nM. For the same molecule, the values for the Ki in experiment [2], in experiment [3] and in experiment [4] were 426 nM, 36 nM and 6500 nM, respectively.

As for `COc1ccc(/C(C)=C/c2ccc(C(=O)O)cc2)cc1C12CC3CC(CC(C3)C1)C2`, in the experiment with F9 [1], the AC50 is 100 nM. Also, the values for the Ki in experiment [2], in experiment [3] and in experiment [4] were 95 nM, 105 nM and 460 nM, respectively.

Regarding `O=C(O)c1ccc2cc(-c3ccc(C(O)CO)c(C45CC6CC(CC(C6)C4)C5)c3)ccc2c1` (centres undefined), half-maximal activity with F9 [1] (AC50) was put at 73 nM. Also, the inhibition constant Ki in experiment [2] is 153 nM; in experiment [3], 288 nM; in experiment [4], above 10000 nM.

Consider `CC1(C)CCC(C)(C)c2cc3cc(-c4ccc(C(=O)O)cc4)ccc3cc21`, for which, in the experiment on F9 [1], the AC50 came to 0.46 nM. In addition, the Ki is 2 nM in experiment [2], 3 nM in experiment [3] and 5.3 nM in experiment [4].

Take `C/C(=C\c1ccc(C(=O)O)cc1)c1ccc2c(c1)C(C)(C)CCC2(C)C`: the AC50 in the experiment with F9 [1] came to 0.78 nM. This counts as sub-nanomolar.

Molecule `CC1(c2cc(-c3ccc4cc(C(=O)O)ccc4c3)ccc2O)CCCCC1` displayed an AC50 in the experiment on F9 [1] of 175 nM. Moreover, the values for the Ki in experiment [2], in experiment [3] and in experiment [4] were 121 nM, 660 nM and above 10000 nM, respectively.

`C/C(=C\c1ccc(C(=O)O)cc1)c1ccc(O)c(C23CC4CC(CC(C4)C2)C3)c1`: half-maximal activity with F9 [1] (AC50) was put at 66 nM. The results for the Ki in experiment [2], in experiment [3] and in experiment [4] were 53 nM, 1240 nM and 1140 nM, respectively.

In turn, `O=C(O)c1ccc2cc(-c3ccc(CO)c(C45CC6CC(CC(C6)C4)C5)c3)ccc2c1` yielded an AC50 in the experiment with F9 [1] of 460 nM. In addition, the Ki is 386 nM in experiment [2], 156 nM in experiment [3] and above 10000 nM in experiment [4].

In turn, `COc1ccc(-c2ccc3cc(C(=O)O)ccc3c2)cc1C1(C)CCCCC1` yielded an AC50 with F9 [1] of 150 nM. For the same molecule, the Ki in experiment [2] is 160 nM; in experiment [3], 26 nM; in experiment [4], 1120 nM.

On to `CC1=C(/C=C/C(C)=C/C=C/C(C)=C/C(=O)O)C(C)(C)CCC1` [TRETINOIN], for which the AC50 in the experiment with F9 [1] worked out at 200 nM. This lies in the sub-micromolar range.

For `CC1(C)CCOc2ccc(-c3ccc4cc(C(=O)O)ccc4c3)cc21`, half-maximal activity in the experiment on F9 [1] (AC50) was put at 300 nM. For the same molecule, the Ki in experiment [2] amounted to 860 nM; in experiment [3], 210 nM; in experiment [4], 8500 nM.

Molecule `O=C(O)c1ccc2cc(-c3ccc(CCCO)c(C45CC6CC(CC(C6)C4)C5)c3)ccc2c1` yielded a half-maximal activity concentration (AC50) in the experiment with F9 [1] of 7.5 nM. For the same molecule, the Ki was determined as 72 nM in experiment [2], 21 nM in experiment [3] and 695 nM in experiment [4].
